Bioassay records deposited in PubChem BioAssay by several laboratories.
Compounds with a hit are over-represented: about 9.4% of the library has one in this group of screens.
Beta apoptosis = beta cell apoptosis inhibition. INS-1E cytokine-induced death, ATP luminescence, 48 h; percent of positive-control rescue, neutral wells zero. protection from apoptosis, % (test concentration not listed). 300,000 tested, 0.8% active;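 active = Every replicate reaches about 75%, or at least half do and their mean reaches it too, limit read from the data; inconclusive = At least half of replicates reach the limit but their mean does not; inactive = Under half of replicates reach the limit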;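 also: higher means more ATP so stronger rescue from cytokine killing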
Lmaj promast = reduces viability of Leishmania major promastigotes; AID 1063; 200,000 tested, 9% active; resazurin fluorescence viability; inhibition, % at 10 µM; in the data active = inhibition above about 50%;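 also: promastigotes grown with compound for 44 hours at 28 °C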
T cruzi repl = T. cruzi replication inhibition; T. cruzi beta-gal in NIH3T3, luminescence, 90 h; 300,000 tested, 1.4% active; inhibition, % (concentration not given with the values);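 active = mean inhibition across valid replicates above about 55%, limit read from the data; inconclusive = mean below that limit but half or more replicates reach it; inactive = mean below it, under half of replicates reach it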;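 also: signal also drops with host cell toxicity which is not excluded here; higher percent means less beta-gal luminescence so fewer parasites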
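System: Mouse NIH/3T3 fibroblasts infected with β-gal-expressing T. cruzi Tulahuen C4 | Quantity: NIH/3T3 cells, 5,000 per well | Reagent: 5000 reporter trypomastigotes per well | Dosing: Compound pinned at 50 nL/well, DMSO | Schedule: 3 h host attachment, then at least 90 h co-culture | Detection: GalScreen luminescence, 60 min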
SKKanGAS inh = blocks kanamycin growth of S. pyogenes SKKanGAS strain; 300,000 tested, 1.3% active; BacTiter-Glo, 6 h; inhibition, % at 7.5 µM;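 active = mean replicate score, as percent of positive control median, at least 50; inconclusive = mean below 50 but one replicate at or above 50; inactive = mean and every replicate below 50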;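 also: strain carries kanamycin resistance gene driven by streptokinase promoter and grows in 40 µg/ml kanamycin; loss of luminescence reflects streptokinase promoter inhibition or plain growth inhibition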
Mdm2-MdmX inh = disrupts the human Mdm2-MdmX interaction; AID 485346; inhibition, % at 8 µM; 330,000 tested, 3% active; SaOS-2 split-luciferase Mdm2/MdmX complementation, luminescence; O15151+Q00987;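 active = inhibition of at least 50% at 8 µM in the primary screen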
CSC inhib = cancer stem cell inhibition; cancer stem cell-like cells viability, luminescence; inhibition, % at 7.5 µM; 300,000 tested, 1.1% active; AID 2717; in the data active = inhibition above about 75%; inconclusive = no clear call, values can overlap the other calls; tested in HMLE shEcad cells
Large screens that a line does not name were inactive.

CC(N=C1NS(=O)(=O)c2ccccc21)C(=O)OCC(=O)N(C)C1CCS(=O)(=O)C1 (stereo unspecified)	none (no result: Lmaj promast, T cruzi repl, SKKanGAS inh)
COc1ccc(-n2c(SCC(=O)Nc3cc(C)on3)nc3ccccc3c2=O)cc1Cl	none
Cc1cc(C)c(S(=O)(=O)Nc2cccc(C(=O)O)c2)cc1S(=O)(=O)Nc1cccc(C(=O)O)c1	none (no result: Lmaj promast)
CCOC(=O)c1ccc(NC(=O)C2COc3ccccc3O2)cc1 (stereo unspecified)	none (no result: Lmaj promast)
Cc1ccc(Cl)cc1N1CCN(Cc2cc3c(cc2O)CCC3)CC1	T cruzi repl 58
CCOC(=O)c1c(S(=O)(=O)Nc2ccc(F)cc2Cl)c(C)n(C)c1C	none (no result: Beta apoptosis, Lmaj promast)
Cc1ccc(SCC(=O)N(C)C2CCS(=O)(=O)C2)cc1 (stereo unspecified)	none
COc1ccccc1Nc1nc(-c2sc(NC(=O)c3ccco3)nc2C)cs1	Lmaj promast 100
CC1(C)OC(=O)N(CCc2ccccc2)C1(C)O (stereo unspecified)	none (no result: Beta apoptosis)
CCN1C(=O)c2ccccc2S(=O)(=O)c2ccc(C(=O)NCCOC)cc21	none (no result: Lmaj promast)
COc1ccccc1-n1c(SCC(=O)Nc2ccc(NC(C)=O)cc2)nc2c([nH]c3ccccc32)c1=O	SKKanGAS inh inconclusive (no result: Lmaj promast)
Cc1c(C(=O)NC(=S)Nc2ccc(NC(=O)c3cccs3)cc2)cccc1[N+](=O)[O-]	Lmaj promast 98
Cc1ccc(OCCOCCN2CCCC2)c(Br)c1	T cruzi repl 56.7 (no result: Lmaj promast)
CS(=O)(=O)N1CCN(c2ccccc2NC(=O)c2ccc(-c3ccc(Br)cc3)o2)CC1	Lmaj promast 53
CCCCNc1c(-c2ccc(SC3CCCCC3)c(OC)c2)nc2ccc(Cl)cn12	T cruzi repl 70 (no result: Lmaj promast)
O=C(c1ccncc1)N1CCN(C2CCC(c3ccccc3)CC2)CC1 (stereo unspecified)	none (no result: Lmaj promast)
COc1ccc(C2/C=C\CN(C(=O)NC(C)C)CC(=O)N2Cc2ccc(F)cc2)cc1 (stereo unspecified)	none (no result: Lmaj promast)
COc1ccccc1CN1CCSCC1	Lmaj promast 63
Cc1ccc(S(=O)(=O)c2c(N)n(CCCO)c3nc4ccccc4nc23)cc1	Lmaj promast 73.0
O=C(c1ccc(Cl)c(Cl)c1)N1CCC(O)(CN2CCOCC2)CC1	Lmaj promast 79
COc1ccc(CN2CCCC(C(=O)Nc3cccc(-n4cccn4)c3)C2)cc1 (stereo unspecified)	none (no result: Lmaj promast)
CCN(CC)CCCNC(=O)c1cc2nc3c(c(C(F)(F)F)n2n1)CCc1ccccc1-3	Lmaj promast 96.4 (no result: Beta apoptosis)
CCOCCCN(C)C1CCN(C(=O)c2oc3ccccc3c2NC(=O)c2ccc(F)cc2)CC1	T cruzi repl 56 (no result: Lmaj promast)
Cc1ccc(CC(=O)NCC(O)c2ccccc2)cc1 (stereo unspecified)	none (no result: Beta apoptosis, Lmaj promast)
O=C(c1ccco1)N1CCN(Cc2cn[nH]c2-c2cccc3ccccc23)CC1	none (no result: Lmaj promast)
CCOC(=O)N1CCN(C(=O)COc2cccc3c2CCN(Cc2ccccc2F)C3=O)CC1	Lmaj promast 66
CNC(=O)C(=O)Nc1nc(C23CC4CC(CC(C4)C2)C3)cs1	none
O=C(CN1CCOCC1)Nc1nc(-c2ccc3c(c2)CCN3S(=O)(=O)c2ccccc2)cs1	Lmaj promast 68
CCOC(=O)CNC(=O)N1CCCC(C(=O)c2ccc3c(c2)OCO3)C1 (stereo unspecified)	none
CCn1nc(C(=O)Nc2ccc3nc(C)sc3c2)c2ccccc2c1=O	Lmaj promast 63
CN1c2ccccc2N(C)C1(C)c1ccccc1	Beta apoptosis 131, T cruzi repl 62 (no result: Mdm2-MdmX inh)
O=C(CSc1ccccc1Cl)N1CCOCC1	none (no result: Lmaj promast)
C=C(C)C1CC=C(C)/C(=N/NC(=O)CNc2ccc(OCC)cc2)C1 (stereo unspecified)	Lmaj promast 100
COc1ccc(S(=O)(=O)N2CC(O)C[C@H]2C(=O)OCC(=O)N2CCCCCC2)cc1 (stereo partly specified)	none
O=[N+]([O-])c1cccc(/C=N/Nc2nc(N3CCCCC3)nc(N3CCCCC3)n2)c1	Lmaj promast 76, SKKanGAS inh 52
CCn1ccnc1CN1CCCC(CO)(Cc2cccc(OC)c2)C1 (stereo unspecified)	Lmaj promast 96
Cc1cc(C)nc(Nc2ccccc2Cl)n1	none (no result: Lmaj promast)
Cn1ccnc1SCC(=O)N1CCN(S(=O)(=O)c2ccccc2)CC1	none
CCOC(=O)COc1ccc(/C=C2/C(=O)NN(c3ccc(F)cc3)C2=O)cc1OC	none (no result: Lmaj promast)
CCOC(=O)c1oc2cccc(O)c2c1C	none
COc1cccc(-c2cc(C(=O)Nc3ccccc3)c3ccccc3n2)c1	none (no result: Beta apoptosis, Lmaj promast, T cruzi repl)
COc1cc(NC(=S)NC(=O)c2ccco2)ccc1NC(=O)C(C)C	Lmaj promast 86 (no result: Beta apoptosis, CSC inhib)
COc1cccc(-c2cc(C(=O)NCCCn3ccnc3)no2)c1	Lmaj promast 96
CCCn1c(N)c(C(=O)CSc2nc3ncc(Cl)cc3[nH]2)c(=O)[nH]c1=O	none (no result: Lmaj promast, T cruzi repl, SKKanGAS inh)
O=C(N/N=C/c1cn(-c2ccccc2)nc1-c1cc2ccccc2o1)c1ccccc1Br	none
O=C(NC(=S)N1CCCCC1c1cccnc1)c1ccc(F)cc1 (stereo unspecified)	SKKanGAS inh 99 (no result: Lmaj promast)
CC1S/C(=N\N=C\c2cccc([N+](=O)[O-])c2)N(C(C)(C)C)C1=O (stereo unspecified)	CSC inhib 80.6 (no result: Lmaj promast)
Cc1cccc(Nc2nc(N)c([N+](=O)[O-])c(N3CC(C)CC(C)C3)n2)c1 (stereo unspecified)	Beta apoptosis inconclusive, Lmaj promast 92.8, CSC inhib 104.6
CCCCCC(=O)Nc1nc(C)c(-c2csc(Nc3cc(Cl)ccc3C)n2)s1	none
Cc1ccc(NC2=C(Cl)C(=O)c3ccccc3C2=O)cc1	CSC inhib 112 (no result: Mdm2-MdmX inh)
CC1(C)C([N+](=O)[O-])C(c2ccc(Cl)cc2)NC(c2ccc(Cl)cc2)C1[N+](=O)[O-] (stereo unspecified)	T cruzi repl 58
O=C(CC1SC(=Nc2cccc3ccccc23)N(Cc2ccccn2)C1=O)Nc1ccccc1Br (stereo unspecified)	none
Cc1cc(C)c(NC(=O)CN2CCN(C)CC2)c(C)c1	none
O=C(Nc1cccc(Cl)c1N1CCCC1)c1ccc([N+](=O)[O-])o1	Lmaj promast 87, CSC inhib 100 (no result: T cruzi repl, SKKanGAS inh)
Cc1cc(C)c(S(=O)(=O)Nc2ccc(-c3cn4ccccc4n3)cc2)c(C)c1	Lmaj promast 61
CC(=O)c1ccc(S(=O)(=O)N2CCN(CC(=O)Nc3ccccc3C(=O)NC3CC3)CC2)cc1	none (no result: Lmaj promast, T cruzi repl, SKKanGAS inh, CSC inhib)
COCCSc1ccccc1C(=O)Nc1ccccc1C#N	none
COc1ccc(-c2cc(C(=O)NCCCn3ccnc3)no2)cc1OC	Lmaj promast 61
CC(C)(O)c1ccccc1CC[C@@H](SCC1(CC(=O)O)CC1)c1cccc(/C=C/c2ccc3ccc(Cl)cc3n2)c1	SKKanGAS inh 104.7, CSC inhib 96.9 (no result: Lmaj promast)
O=C(CSc1ncnc2c1cnn2-c1ccccc1)Nc1ccc2c(c1)OCO2	none
COc1ccc(NS(=O)(=O)c2cc(-c3cnc(C4CC4)o3)ccc2C)cc1	CSC inhib 79.9 (no result: Lmaj promast)
CCOC(=O)C(=O)NNc1ccc(Cl)cc1	CSC inhib 82
C=CCn1c(=O)/c(=C/c2ccc(O)cc2)s/c1=C(/C#N)c1nnc2n1CCCCC2	none (no result: T cruzi repl, SKKanGAS inh)
O=C(COc1ccc(Cl)cc1[N+](=O)[O-])N/N=C/c1cccs1	none
COc1cccc(/C=C/C(=C2/C(=O)N(c3ccccc3)N=C2C)c2ccccc2)c1OC	Lmaj promast 95
CC(C)(C)C1CCC(=NNc2nc3ccccc3[nH]2)CC1 (stereo unspecified)	Lmaj promast 85
CC(Nc1nc(N2CCNCC2)nc2ccccc12)c1ccccc1 (stereo unspecified)	Lmaj promast 100
CCSC1=C(C#N)C2(CCCCC2)C(C#N)=C(N)N1	none
